Measurements: ChEMBL document CHEMBL4689842, “EUbOPEN Chemogenomics Library wave 1” (2021)
Where “and” joins values, the source holds several entries; their conditions need not be identical. Equal values may be shown once.

Tested on: HEK-293T
Experiment: Multiplex assay against HEK293T;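 as to Population Tubulin-Different-Phenotype (%): share of the cells with healthy nuclei that show this phenotype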
Format: toxicity, cell-based
Conditions: human
Procedure, shortened: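 Per cents of healthy-nucleus cells form the tubulin, mitochondrial-mass and membrane-permeability phenotype values. Live cells were stained at seeding with Hoechst33342, BioTracker Green Microtubule Cytoskeleton Dye, MitoTracker Red and Annexin V Alexa Fluor 680. After compound addition they were imaged on a CQ1 microscope at 37°C and 5% CO2, and CellPathfinder machine-learning gating split them into Hoechst high-intensity objects or normal cells, normal cells into healthy, pyknosed or fragmented nuclei, and pyknosed cells into mitotic or apoptotic.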

[1] = 12 h, 1 µM, compound concentration 1 uM, replicate 1
[2] = 12 h, 1 µM, compound concentration 1 uM, replicate 2
[3] = 12 h, 10 µM, compound concentration 10 uM, replicate 1
[4] = 12 h, 10 µM, compound concentration 10 uM, replicate 2
[5] = 24 h, 1 µM, compound concentration 1 uM, replicate 1
[6] = 24 h, 1 µM, compound concentration 1 uM, replicate 2
[7] = 24 h, 10 µM, compound concentration 10 uM, replicate 1
[8] = 24 h, 10 µM, compound concentration 10 uM, replicate 2
[9] = 48 h, 1 µM, compound concentration 1 uM, replicate 1
[10] = 48 h, 1 µM, compound concentration 1 uM, replicate 2
[11] = 48 h, 10 µM, compound concentration 10 uM, replicate 1
[12] = 48 h, 10 µM, compound concentration 10 uM, replicate 2

CS(=O)(=O)N1CCCC(NC(=O)[C@H](CCC2CCCCC2)NC(=O)c2ccc(CNC(=O)c3cnc4ccccn34)cc2)C1 (some centres undefined) [SR-302]
Population Apoptotic (%) [1]: 40% [middle of 4 runs] | Population Fragmented Nuclei (%) [1]: 13% [middle of 4 runs] | Population Hoechst High Intensity Objects (%) [1]: 14% [middle of 4 runs] | Population Membrane Permeable-Phenotype (%) [1]: 3% and 2% | Population Mitotic Cells (%) [1]: 65% [middle of 4 runs] | Population Normal (%) [1]: 86% and 85% and 81% | Total Cell Count [1]: 519 [middle of 4 runs] | Population Apoptotic (%) [2]: 17% [middle of 4 runs] | Population Fragmented Nuclei (%) [2]: 8% and 5% | Population Healthy Nuclei (%) [2]: 48% [middle of 4 runs] | Population Hoechst High Intensity Objects (%) [2]: 6% and 3% and 2% | Population Mitotic Cells (%) [2]: 88% [middle of 4 runs] | Population Normal (%) [2]: 93% and 96% and 97% | Population Apoptotic (%) [3]: 65% [middle of 4 runs] | Population Fragmented Nuclei (%) [3]: 13% and 12% and 16% | Population Hoechst High Intensity Objects (%) [3]: 16% [middle of 4 runs] | Population Membrane Permeable-Phenotype (%) [3]: 7% and 4% and 3% | Population Mitotic Cells (%) [3]: 35% [middle of 4 runs] | Population Normal (%) [3]: 85% and 83% and 77% and 86% | Total Cell Count [3]: 331 [middle of 4 runs] | Population Healthy Nuclei (%) [4]: 30% and 36% and 87% | Population Membrane Permeable-Phenotype (%) [4]: 12% and 8% | Population Mitotic Cells (%) [4]: 52% [middle of 4 runs] | Population Normal (%) [4]: 95% and 90% and 94% and 97% | Population Tubulin-Different-Phenotype (%) [4]: 93% [middle of 4 runs] | Population Apoptotic (%) [5]: 52% [middle of 4 runs] | Population Fragmented Nuclei (%) [5]: 13% [middle of 4 runs] | Population Hoechst High Intensity Objects (%) [5]: 15% and 14% and 24% | Population Membrane Permeable-Phenotype (%) [5]: 4% and 3% and 2% | Population Mitotic Cells (%) [5]: 64% [middle of 4 runs] | Population Normal (%) [5]: 84% and 85% and 75% | Population Healthy Nuclei (%) [6]: 65% [middle of 4 runs] | Population Membrane Permeable-Phenotype (%) [6]: 11% and 7% and 5% | Population Mitotic Cells (%) [6]: 76% and 75% and 93% | Population Normal (%) [6]: 95% and 97% and 96% and 98% | Population Apoptotic (%) [7]: 63% and 66% and 26% | Population Fragmented Nuclei (%) [7]: 18% [middle of 4 runs] | Population Hoechst High Intensity Objects (%) [7]: 17% [middle of 4 runs] | Population Mitotic Cells (%) [7]: 36% and 33% and 73% | Population Normal (%) [7]: 82% and 84% and 81% and 89% | Total Cell Count [7]: 335 [middle of 4 runs] | Population Fragmented Nuclei (%) [8]: 3% and 6% | Population Healthy Nuclei (%) [8]: 44% and 77% and 50% | Population Membrane Permeable-Phenotype (%) [8]: 13% and 6% and 5% | Population Mitotic Cells (%) [8]: 94% and 46% and 37% | Population Normal (%) [8]: 98% and 97% and 91% and 95% | Population Tubulin-Different-Phenotype (%) [8]: 56% and 88% and 94% | Population Apoptotic (%) [9]: 46% and 31% and 58% | Population Fragmented Nuclei (%) [9]: 25% and 16% and 23% | Population Healthy Nuclei (%) [9]: 24% and 43% and 23% | Population Hoechst High Intensity Objects (%) [9]: 11% and 24% | Population Membrane Permeable-Phenotype (%) [9]: 1% and 0% | Population Mitochondria Different-Phenotype (%) [9]: 42% and 44% and 58% | Population Mitotic Cells (%) [9]: 53% and 68% and 41% | Population Normal (%) [9]: 88% and 76% | Population Pyknosed Nuclei (%) [9]: 49% and 40% and 53% | Population Tubulin-Different-Phenotype (%) [9]: 18% and 29% and 41% | Total Cell Count [9]: 293 and 638 and 325 | Population Apoptotic (%) [10]: 30% and 16% and 25% | Population Fragmented Nuclei (%) [10]: 5% and 6% and 7% | Population Healthy Nuclei (%) [10]: 81% and 84% and 82% | Population Hoechst High Intensity Objects (%) [10]: 5% and 4% | Population Membrane Permeable-Phenotype (%) [10]: 3% | Population Mitochondria Different-Phenotype (%) [10]: 9% and 8% and 10% | Population Mitotic Cells (%) [10]: 69% and 83% and 74% | Population Normal (%) [10]: 94% and 95% | Population Pyknosed Nuclei (%) [10]: 12% and 9% and 10% | Population Tubulin-Different-Phenotype (%) [10]: 16% and 27% | Total Cell Count [10]: 344 and 689 and 583 | Population Apoptotic (%) [11]: 64% and 65% and 62% | Population Fragmented Nuclei (%) [11]: 23% and 21% and 33% | Population Healthy Nuclei (%) [11]: 18% and 20% and 19% | Population Hoechst High Intensity Objects (%) [11]: 22% and 18% | Population Membrane Permeable-Phenotype (%) [11]: 3% and 0% | Population Mitochondria Different-Phenotype (%) [11]: 90% and 100% and 97% | Population Mitotic Cells (%) [11]: 35% and 34% and 37% | Population Normal (%) [11]: 77% and 81% | Population Pyknosed Nuclei (%) [11]: 58% and 57% and 47% | Population Tubulin-Different-Phenotype (%) [11]: 96% and 95% | Total Cell Count [11]: 360 and 347 and 256 | Population Apoptotic (%) [12]: 61% and 73% and 52% | Population Fragmented Nuclei (%) [12]: 4% and 5% and 8% | Population Healthy Nuclei (%) [12]: 69% and 75% and 71% | Population Membrane Permeable-Phenotype (%) [12]: 1% | Population Mitochondria Different-Phenotype (%) [12]: 89% and 83% | Population Mitotic Cells (%) [12]: 38% and 26% and 47% | Population Normal (%) [12]: 97% and 95% and 92% | Population Pyknosed Nuclei (%) [12]: 26% and 19% | Total Cell Count [12]: 310 and 372 and 210
